The results in this text go back to PubChem BioAssay AID651576 (The Scripps Research Institute Molecular Screening Center, 2012).

Each structure is given as a SMILES string. The source made the active and inactive calls.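 The calls were made as follows: active = inhibition of at least 50%, averaged over three replicate wells; inactive = inhibition below 50%.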

In this assay the test system is HCV core protein (core106) dimerization, Hepatitis C virus. Put plainly: disruption of HCV core self-association – biochemical, AlphaScreen luminescence, single dose 15 µM, powder samples, late-stage follow-up (AID 651576). Conditions: AlphaScreen GST/Flag-core106 dimerization, at 15 µM, active compounds read high. An outline of the steps: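 material = HCV core106 dimerization between GST-tagged and Flag-tagged core106 proteins | medium = HEPES pH 7.5 with DTT and CHAPS | probe or stimulus = acceptor and donor beads at 20 µg/mL each | timing = protein preincubation 1 h at room temperature, 1 h per bead step | technique = AlphaScreen luminescence | evaluation = percent signal inhibition relative to uninhibited control wells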
Background: Alpha assays give light when donor and acceptor beads are brought close together.

As to `CC(=O)N1CCN(CCNC(=O)CSc2nc3nc(C)c(Cc4ccc(C)cc4)c(C)n3n2)CC1`, the inhibition is < 50% (inactive).

As for `Cc1ccc(Cc2c(C)nc3nc(SCC(=O)NCCN4CCOCC4)nn3c2C)cc1`, the inhibition was 60%.

`Cc1ccc(Cc2c(C)nc3nc(SCC(=O)N[C@H]4CCCN(C(=O)CSc5nc6nc(C)c(Cc7ccc(C)cc7)c(C)n6n5)C4)nn3c2C)cc1`: the inhibition is 85%.

As to `CCCNC(=O)CSc1nc2nc(C)c(Cc3cccc(C)c3)c(C)n2n1`, the inhibition is 33% (inactive).

In the case of `Cc1ccc(Cc2c(C)nc3nc(SCc4ccc(Cl)cc4)nn3c2C)cc1`, the inhibition was 52%.

On to `Cc1ccc(Cc2c(C)nc3nc(SCC(=O)NCCN4CCN(Cc5ccccc5)CC4)nn3c2C)cc1`, for which the inhibition was 66%.

In the case of `Cc1ccc(Cc2c(C)nc3nc(SCC(=O)NCCN4CCN(CCc5ccccc5)CC4)nn3c2C)cc1`, the inhibition is 65%.

Regarding `Cc1ccc(Cc2c(C)nc3nc(SCC(=O)NCCN4CCCN(S(C)(=O)=O)CC4)nn3c2C)cc1`, the inhibition was 53%.

Consider `Cc1ccc(Cc2c(C)nc3nc(SCC(=O)N4CCN(Cc5ccc(C)cc5)CC4)nn3c2C)cc1`, for which the inhibition was 14% (inactive).

Regarding `Cc1ccc(Cc2c(C)nc3nc(SCC(=O)NCC4CCCCN4C(=O)CSc4nc5nc(C)c(Cc6ccc(C)cc6)c(C)n5n4)nn3c2C)cc1` (stereo not drawn), the inhibition was 93%.

As to `Cc1ccc(Cc2c(C)nc3nc(SCC(=O)NCCN(C)C)nn3c2C)cc1`, the inhibition is < 50% (inactive).

As to `Cc1ccc(Cc2c(C)nc3nc(SCC(=O)NCCN4CCCCC4)nn3c2C)cc1`, the inhibition was 56%.

As for `CCCNC(=O)CSc1nc2nc(C)c(Cc3ccc(C)cc3)c(C)n2n1`, the inhibition is 38% (inactive).

Take `Cc1ccc(Cc2c(C)nc3nc(SCC(=O)NCCN4CCCN(S(=O)(=O)c5ccc(C)cc5)CC4)nn3c2C)cc1`: the inhibition was 79%.

For `Cc1ccc(Cc2c(C)nc3nc(SCC(=O)NCCNC(=O)CSc4nc5nc(C)c(Cc6ccc(C)cc6)c(C)n5n4)nn3c2C)cc1`, the inhibition is 52%.

As for `Cc1ccc(Cc2c(C)nc3nc(SCC(=O)NCC4CCN(C(=O)CSc5nc6nc(C)c(Cc7ccc(C)cc7)c(C)n6n5)CC4)nn3c2C)cc1`, the inhibition was 89%.

As for `Cc1ccc(Cc2c(C)nc3nc(SCC(=O)N4CCCN(C(=O)CSc5nc6nc(C)c(Cc7ccc(C)cc7)c(C)n6n5)CC4)nn3c2C)cc1`, the inhibition was 90%.

As for `Cc1nc2nc(SCC(=O)N3CCN(C(=O)CSc4nc5nc(C)c(Cc6ccc(Br)cc6)c(C)n5n4)CC3)nn2c(C)c1Cc1ccc(Br)cc1`, the inhibition is 25% (inactive).

Take `Cc1ccc(Cc2c(C)nc3nc(SCC(=O)N4CCN(CCc5ccccc5)CC4)nn3c2C)cc1`: the inhibition was 41% (inactive).

For `Cc1ccc(Cc2c(C)nc3nc(SCC(=O)NCC[N+]4(Cc5ccc(F)cc5)CCN(Cc5ccc(F)cc5)CC4)nn3c2C)cc1`, the inhibition was < 50% (inactive).

With `Cc1ccc(Cc2c(C)nc3nc(SCC(=O)NC4CCCCCCC4)nn3c2C)cc1`, the inhibition is 59%.

On to `Cc1ccc(Cc2c(C)nc3nc(SCC(=O)NCCN4CCN(S(=O)(=O)c5ccc(C)cc5)CC4)nn3c2C)cc1`, for which the inhibition was < 50% (inactive).

As for `Cc1ccc(Cc2c(C)nc3nc(SCC(=O)NCCN4CCCN(C(=O)OC(C)(C)C)CC4)nn3c2C)cc1`, the inhibition is < 50% (inactive).

For the molecule `Cc1ccc(Cc2c(CCc3ccccc3)nc3nc(SCC(=O)NCCN4CCOCC4)nn3c2C)cc1`, the inhibition is 44% (inactive).

Consider `CCCN1CCN(CCNC(=O)CSc2nc3nc(C)c(Cc4ccc(C)cc4)c(C)n3n2)CC1`, for which the inhibition is < 50% (inactive).

`Cc1ccc(Cc2c(C)nc3nc(SCC(=O)NCCN4CCCN(C(=O)c5ccccc5)CC4)nn3c2C)cc1`: the inhibition was < 50% (inactive).

On to `Cc1ccc(Cc2c(C)nc3nc(SCC(=O)NCCCNC(=O)CSc4nc5nc(C)c(Cc6ccc(C)cc6)c(C)n5n4)nn3c2C)cc1`, for which the inhibition was 96%.

For the molecule `Cc1ccc(Cc2c(C)nc3nc(SCC(=O)NCCCCCNC(=O)CSc4nc5nc(C)c(Cc6ccc(C)cc6)c(C)n5n4)nn3c2C)cc1`, the inhibition was 78%.

As a reminder, the inhibition is the relative decrease from the control value, in per cent.
